Square brackets hold non-standard residues; d marks the D form. Ends that are not written are not given here. Peptide text beside a SMILES is read from it. * marks the point of attachment. Biotin = O=C1N[C@H]2[C@H](CS[C@H]2CCCCC(=O)*)N1; lc = a hydrocarbon chain of 6 methylene groups; Abu = CC[C@H](N)C(=O)O; Dap = NC[C@H](N)C(=O)O; Acryloyl = C=CC(=O)*
Legend:
wt Siah1 = assay: MALDI-TOF MS of covalent modification, wt Siah1; assay type: binding; conditions: protein incubated with peptide in 0.5x PBS (Figures 2e, 3d)
Method in brief: (§1)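 Siah1 residues 81-282 (wild type or T156C mutant) from pET15b expression, incubated with peptide in 0.5x PBS. Equal volumes of sample and sinapic acid matrix (20 mg/ml in 50% acetonitrile-0.1% TFA) were co-crystallised on target and air-dried 5 min. Controls were buffer-only and protein spectra. Peaks were picked by centroid mass find (S/N threshold 5, peak width 40 m/z, 80% height, Top Hat baseline subtraction).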

T156C Siah1 = assay: X-ray crystal structure of BI-117C3/T156C Siah1 complex; assay type: binding; conditions: crystal structure at 2.8 Å, judged by refined atomic B-factors
Method in brief: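 Siah1 residues 81–282 with T156C mutation, purified by a published method, mixed with 2-fold excess test peptide at 4 °C for 16–18 h. Doubly peptide-bound dimer isolated by anion exchange. Sitting-drop vapour-diffusion crystals grown over 60–65% MPD, 100 mM N,N-bis(2-hydroxyethyl)glycine pH 9.0. Synchrotron data; molecular replacement using a refined covalent peptide–Siah1 dimer as search model.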

Siah1 T156C = assay: MALDI-TOF MS of covalent modification, Siah1 T156C; assay type: binding; conditions: protein incubated with peptide in 0.5x PBS (Figure 2d)
Method in brief: as §1

his6-Siah1 (aa 81-282) [1] = biological target: T1, his6-Siah1 (aa 81-282) (Homo sapiens, UniProt Q8IUQ4); assay: DELFIA displacement of biotin-PHYL, wild type Siah; assay type: binding
T1 sequence (Q8IUQ4 81-282): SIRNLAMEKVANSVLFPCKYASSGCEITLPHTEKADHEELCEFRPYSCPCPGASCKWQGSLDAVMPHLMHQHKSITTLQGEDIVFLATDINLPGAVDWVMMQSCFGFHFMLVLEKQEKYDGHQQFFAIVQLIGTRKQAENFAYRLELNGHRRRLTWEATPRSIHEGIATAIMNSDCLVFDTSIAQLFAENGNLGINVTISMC

[2] = biological target: T2, his6-Siah1 T156C (aa 81-282) (Homo sapiens, UniProt Q8IUQ4, T156C); assay: DELFIA displacement of biotin-PHYL, mutant T156C Siah; assay type: binding
T2 sequence (Q8IUQ4 81-282 T156C): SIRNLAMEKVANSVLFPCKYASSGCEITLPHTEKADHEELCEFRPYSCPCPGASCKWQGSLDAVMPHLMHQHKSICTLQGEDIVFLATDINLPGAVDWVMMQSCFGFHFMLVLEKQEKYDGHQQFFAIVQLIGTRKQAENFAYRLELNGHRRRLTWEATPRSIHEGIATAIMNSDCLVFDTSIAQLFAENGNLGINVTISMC

[3] = test system: substrate-binding domain of Siah; conditions: ref House et al., 2003, 2006; cited from earlier work
his6-Siah1 (aa 81-282) [4] = biological target: T3, his6-Siah1 (aa 81-282) (UniProt Q8IUQ4 81-282); assay: DELFIA displacement assay
T3 sequence (looked up): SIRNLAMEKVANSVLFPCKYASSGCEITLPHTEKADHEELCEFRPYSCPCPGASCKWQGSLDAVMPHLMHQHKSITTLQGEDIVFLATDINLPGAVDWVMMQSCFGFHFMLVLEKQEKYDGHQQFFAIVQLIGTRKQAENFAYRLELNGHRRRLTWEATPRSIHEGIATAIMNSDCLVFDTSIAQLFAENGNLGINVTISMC

[5] = biological target: T4, his6-Siah1 T156C (aa 81-282) (UniProt Q8IUQ4 81-282, T156C); assay: DELFIA displacement assay
T4 sequence (looked up): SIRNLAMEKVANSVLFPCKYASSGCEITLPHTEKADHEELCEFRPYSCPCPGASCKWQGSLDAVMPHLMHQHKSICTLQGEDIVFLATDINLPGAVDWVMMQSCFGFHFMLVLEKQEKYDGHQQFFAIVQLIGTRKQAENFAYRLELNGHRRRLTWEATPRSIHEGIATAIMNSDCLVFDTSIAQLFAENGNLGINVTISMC

crystal structure = biological target: the molecule itself; assay: crystal structure
[6] = biological target: T4, his6-Siah1 T156C (aa 81-282); assay: DELFIA displacement assay; remark: listed apart in the source

## C=CC(=O)NCCCC[C@H](NC(=O)[C@@H]1CCCN1C(=O)[C@H](CCCNC(=N)N)NC(=O)[C@@H](NC(=O)[C@H](CCSC)NC(=O)[C@H](C)NC(=O)[C@@H](NC(=O)[C@@H]1CCCN1C(=O)[C@H](CCCNC(=N)N)NC(=O)[C@H](CC(C)C)NC(=O)[C@H](CCCCN)NC(C)=O)C(C)C)C(C)C)C(=O)N[C@H](C(=O)N[C@@H](CCCNC(=N)N)C(N)=O)C(C)C [BI-107F7] (Ac-KLRPVAMVRPK(Acryloyl)VR-NH2)
Wt Siah1
  Covalent modification of wt Siah1 by MALDI-TOF mass spectrometry: confirmed the formation of the covalent complex

## C=CC(=O)NC[C@H](NC(=O)[C@@H](NC(=O)[C@@H]1CCCN1C(=O)[C@H](CCCNC(=N)N)NC(=O)[C@H](CC(C)C)NC(=O)[C@H](CCCCN)NC(C)=O)C(C)C)C(=O)N[C@@H](CCSC)C(=O)N[C@H](C(=O)N[C@@H](CCCNC(=N)N)C(=O)N1CCC[C@H]1C(=O)N[C@@H](Cc1c[nH]c2ccccc12)C(=O)N[C@H](C(=O)N[C@@H](CCCNC(=N)N)C(N)=O)C(C)C)C(C)C [BI-117C3] (Ac-KLRPV[Dap](Acryloyl)MVRPWVR-NH2)
T156C Siah1
  Efficiency of covalent thioether bond formation to Cys156: ~ 100%
Siah1 T156C
  Covalent modification of Siah1 T156C by MALDI-TOF mass spectrometry: expected mass increase
Wt Siah1
  Covalent modification of wt Siah1 by MALDI-TOF mass spectrometry: unable to covalently modify wt Siah1

## Ac-KLRPVAMVRPTVR-NH2 [BI-107D1]
his6-Siah1 (aa 81-282) [1]
  IC50: 1 µM
[2]
  IC50: 1 µM

## Ac-QQERTKLRPVAMVRPTVRVQPQL-NH2 [PHYL]
[3]
  Affinity for the substrate-binding domain of Siah: low micromolar affinity

## Ac-RQIKIWFQNRRMKWKKPPPPPPPPPPQQERTKLRPVAMVRPTVRVQPQL-NH2 [PEN-P10-PHYL, reference compound]
his6-Siah1 (aa 81-282) [1]
  IC50: 1 µM

B1: BI-117C3 (Ac-KLRPVδMVRPWVR-NH2) (peptide)
chain: Ac-KLRPV[Dap](Acryloyl)MVRPWVR-NH2
SMILES: C=CC(=O)NC[C@H](NC(=O)[C@@H](NC(=O)[C@@H]1CCCN1C(=O)[C@H](CCCNC(=N)N)NC(=O)[C@H](CC(C)C)NC(=O)[C@H](CCCCN)NC(C)=O)C(C)C)C(=O)N[C@@H](CCSC)C(=O)N[C@H](C(=O)N[C@@H](CCCNC(=N)N)C(=O)N1CCC[C@H]1C(=O)N[C@@H](Cc1c[nH]c2ccccc12)C(=O)N[C@H](C(=O)N[C@@H](CCCNC(=N)N)C(N)=O)C(C)C)C(C)C
his6-Siah1 (aa 81-282) [4]
  IC50: > 100 µM
[5]
  IC50: 0.006 µM

B2: Siah1 81-282 (wild-type) (domain or fragment, UniProt Q8IUQ4 81-282, looked up)
chain: SIRNLAMEKVANSVLFPCKYASSGCEITLPHTEKADHEELCEFRPYSCPCPGASCKWQGSLDAVMPHLMHQHKSITTLQGEDIVFLATDINLPGAVDWVMMQSCFGFHFMLVLEKQEKYDGHQQFFAIVQLIGTRKQAENFAYRLELNGHRRRLTWEATPRSIHEGIATAIMNSDCLVFDTSIAQLFAENGNLGINVTISMC
Crystal structure
  binding result: binds

B3: Siah1 81-282 (T156C mutant), for crystallographic studies (domain or fragment, UniProt Q8IUQ4 81-282, looked up)
chain: SIRNLAMEKVANSVLFPCKYASSGCEITLPHTEKADHEELCEFRPYSCPCPGASCKWQGSLDAVMPHLMHQHKSICTLQGEDIVFLATDINLPGAVDWVMMQSCFGFHFMLVLEKQEKYDGHQQFFAIVQLIGTRKQAENFAYRLELNGHRRRLTWEATPRSIHEGIATAIMNSDCLVFDTSIAQLFAENGNLGINVTISMC
Crystal structure
  binding result: binds

## {Biotin-lc}-QQERTKLRPVAMVRPTVRVQPQL [biotin-PHYL (biotin-lc-QQERTKLRPVAMVRPTVRVQPQL)]
[6]
  binding result: binds

## Ac-KLRPVAMVRPK(Acryloyl)VR-NH2 [BI-107F7 (Ac-KLRPVAMVRPαVR-NH2)]
his6-Siah1 (aa 81-282) [4]
  IC50: 0.1 µM

## Ac-KLRPV[Abu]MVRPTVR-NH2 [BI-107E1 (Ac-KLRPVεMVRPTVR-NH2)]
his6-Siah1 (aa 81-282) [4]
  IC50: 2 µM
[5]
  IC50: 2 µM

## Ac-KLRPVAMVRPTVR-NH2 [BI-107D1 (Ac-KLRPVAMVRPTVR-NH2)]
his6-Siah1 (aa 81-282) [4]
  IC50: 1 µM
[5]
  IC50: 1 µM

## Ac-KLRPVAMVRPWVR-NH2 [BI-107F1 (Ac-KLRPVAMVRPWVR-NH2)]
[5]
  IC50: 0.4 µM

## Ac-KLRPVAMVRPMVR-NH2 [BI-107E12 (Ac-KLRPVAMVRPMVR-NH2)]
[5]
  IC50: 0.9 µM

## Ac-QQERTKLRPVAMVRPTVRVQPQL-NH2 [PHYL (Ac-QQERTKLRPVAMVRPTVRVQPQL-NH2)]
his6-Siah1 (aa 81-282) [4]
  IC50: 0.5 µM

Reference: PMC3763817 (Chemistry & biology, 2013)
